# ChEMBL document CHEMBL1123816, “Synthesis and antidepressant properties of novel 2-substituted 4,5-dihydro-1H-imidazole derivatives” (J Med Chem, 1987)
# Columns and labels:
# [1] = molecular target: T1, Adrenergic receptor alpha-2 (Rattus norvegicus, UniProt P22086+P19328+P22909); assay: (§1) Ability to displace [3H]clonidine from alpha-2 adrenergic receptor in rat brain homogenates in vitro; format: tissue-based
# T1 sequence (P22086 whole entry): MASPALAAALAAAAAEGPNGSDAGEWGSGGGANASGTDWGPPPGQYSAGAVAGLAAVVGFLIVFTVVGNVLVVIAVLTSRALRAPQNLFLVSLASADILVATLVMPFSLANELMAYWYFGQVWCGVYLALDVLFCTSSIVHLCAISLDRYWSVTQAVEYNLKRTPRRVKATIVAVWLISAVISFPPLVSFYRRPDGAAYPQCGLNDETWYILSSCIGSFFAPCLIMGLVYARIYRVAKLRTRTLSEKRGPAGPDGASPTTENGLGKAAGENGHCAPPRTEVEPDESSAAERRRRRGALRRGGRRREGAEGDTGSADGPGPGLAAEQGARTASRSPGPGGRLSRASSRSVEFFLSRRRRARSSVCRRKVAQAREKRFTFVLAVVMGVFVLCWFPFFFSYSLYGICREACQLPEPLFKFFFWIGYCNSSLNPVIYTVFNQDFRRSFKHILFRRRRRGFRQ
# T1 sequence (P19328 whole entry): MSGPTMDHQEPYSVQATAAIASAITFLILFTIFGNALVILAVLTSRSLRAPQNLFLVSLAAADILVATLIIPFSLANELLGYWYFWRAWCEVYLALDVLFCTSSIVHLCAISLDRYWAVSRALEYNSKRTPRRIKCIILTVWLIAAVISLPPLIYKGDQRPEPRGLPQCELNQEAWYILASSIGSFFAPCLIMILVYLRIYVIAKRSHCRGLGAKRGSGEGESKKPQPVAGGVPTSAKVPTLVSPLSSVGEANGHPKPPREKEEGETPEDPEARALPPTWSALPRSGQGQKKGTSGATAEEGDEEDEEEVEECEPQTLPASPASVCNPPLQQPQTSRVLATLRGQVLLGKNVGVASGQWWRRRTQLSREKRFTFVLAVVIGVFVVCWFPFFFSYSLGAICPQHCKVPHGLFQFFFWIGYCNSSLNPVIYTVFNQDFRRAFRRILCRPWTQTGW
# T1 sequence (P22909 whole entry): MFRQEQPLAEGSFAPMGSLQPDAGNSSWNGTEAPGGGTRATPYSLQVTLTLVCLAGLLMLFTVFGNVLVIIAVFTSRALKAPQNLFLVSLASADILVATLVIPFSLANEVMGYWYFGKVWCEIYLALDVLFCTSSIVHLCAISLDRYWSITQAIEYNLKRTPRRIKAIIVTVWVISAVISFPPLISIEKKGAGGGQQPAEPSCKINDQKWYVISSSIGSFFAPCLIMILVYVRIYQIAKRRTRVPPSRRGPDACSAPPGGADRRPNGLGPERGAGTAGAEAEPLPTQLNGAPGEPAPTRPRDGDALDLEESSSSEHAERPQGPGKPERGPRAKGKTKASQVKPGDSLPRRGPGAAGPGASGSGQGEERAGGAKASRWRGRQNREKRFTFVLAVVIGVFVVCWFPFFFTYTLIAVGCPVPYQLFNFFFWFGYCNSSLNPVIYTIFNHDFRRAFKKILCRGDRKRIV
# In short: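 Rat cerebral cortex homogenized in 50 mM Tris pH 7.7, washed twice by centrifugation at 48000g, resuspended in 50 volumes. Membranes incubated with 0.4 nM [3H]clonidine plus varied test concentrations, 30 min at 25 °C. Nonspecific binding defined with 1 μM unlabeled clonidine. GF/B filtration, scintillation counting. Run in triplicate; logit plot IC50 converted to apparent Ki (Cheng–Prusoff).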
# [2] = molecular target: T1, Adrenergic receptor alpha-2; assay: as §1; format: tissue-based; remark: listed apart in the source
# [3] = molecular target: T1, Adrenergic receptor alpha-2; assay: In vitro antagonistic activity against alpha-2 adrenergic receptor in isolated electrically stimulated rat vas deferens (clonidine-induced decrease in twitch height); format: functional, tissue-based
# [4] = selectivity ratio (Alpha-1[3H]-prazosin/Alpha2[3H]-clonidine)
# [5] = selectivity ratio (Alpha-1[Methoxiamine]/Alpha2[clonidine]
# In short: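 Ratio derived from Schild pA2 values in rat vas deferens: α1 antagonism against methoxamine contractions (24 °C Krebs, three antagonist concentrations) versus α2 antagonism against clonidine inhibition of field-stimulated twitch (33–34 °C, 80 V, 1 ms, 0.15 Hz).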
# Rattus norvegicus = assay: Minimum effective dose required for inhibition of serotonin uptake was determined by PCA method in rat by peroral administration; format: functional; conditions: po, read-out: MED
# In short: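 Fasted male Sprague–Dawley rats (160–200 g) given test compound orally in water (10 mL/kg) 15 min before p-chloroamphetamine 3 mg/kg ip. Forebrain taken 3 h later, extracted in acidified butanol then heptane/0.1 N HCl. Serotonin in aqueous phase measured fluorometrically after o-phthalaldehyde condensation (excitation 360 nm). Minimum effective dose reported.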
Ki [1] [nM],Ki [2] [nM],pA2 [3],Selectivity ratio [4],Selectivity ratio [5],Ratio [4],Ratio [5],Structure (SMILES),minimal effective dose (Rattus norvegicus) [mg/kg]
12,12,7.19,12.3,1.3,,,CC1=C(CC2=NCCN2)CCc2ccccc21.Cl,30
23,23,7.76,,,3.4,7.8,C1=C(CC2=NCCN2)CCc2ccccc21.Cl [NAPAMEZOLE HYDROCHLORIDE],30
